# Reference: ChEMBL document CHEMBL3804753, “Substituted quinolines as noncovalent proteasome inhibitors” (Bioorg Med Chem, 2016)
# pIC50: −log10 of the molar value.
# Tests used:
# [1] = biological target: T1, Proteasome Macropain subunit MB1 (Homo sapiens, UniProt P28074); assay: Inhibition of human 20S proteasome chymotryptic-like activity using Suc-LLVY-AMC as substrate measured for 30 mins by fluorescence assay
# T1 sequence (P28074 whole entry): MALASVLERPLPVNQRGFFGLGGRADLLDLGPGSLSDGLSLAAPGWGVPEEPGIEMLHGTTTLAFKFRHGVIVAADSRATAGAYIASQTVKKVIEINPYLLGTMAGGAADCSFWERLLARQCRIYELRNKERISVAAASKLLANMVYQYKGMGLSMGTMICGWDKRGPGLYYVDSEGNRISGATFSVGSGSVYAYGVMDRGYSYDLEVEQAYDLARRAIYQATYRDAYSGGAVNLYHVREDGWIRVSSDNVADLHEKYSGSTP
# In short: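 Purified human 20S proteasome (1 nM) in 50 mM Tris-HCl pH 7.5 with 0.03% SDS and 50 μM fluorogenic substrate (Suc-LLVY-AMC for CT-L, Z-ARR-AMC for T-L, Z-LLE-AMC for casp-L), 37 °C. Maximum fluorescence increase per minute gave specific activity; IC50 taken from the linear portion of the curves.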
# [2] = biological target: T1, Proteasome Macropain subunit MB1; assay: Inhibition of human 20S proteasome chymotryptic-like activity using Suc-LLVY-AMC as substrate assessed as fluorescence quinching control by fluorescence assay
# [3] = Inhibition of human 20s proteasome in human TNFalpa stimulated NF-kappaB-luc expressing HeLa cells assessed as suppression of NF-kappaB mediated gene expression preincubated for 30 min followed by TNFalpha stimulation measured after 8 hrs by steady-Glo luciferase assay; type: cell-based
# In short: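 HeLa NF-κB-luc cells were seeded in DMEM with 5% FBS and hygromycin B. After 24 h the medium was swapped for serum-free DMEM with antibiotics. Cells were pretreated 30 min at 37 °C, 5% CO2 with compound (final 50, 25, 12.5, 6.25, 3.13, 1.56 μM), vehicle 1% DMSO, or 50 μM MG-132 as positive control. TNF-α (25 ng/mL final) was then added for 8 h. Firefly luciferase was read by Steady-Glo, normalized to TNF-α stimulation. Average of 2 independent experiments.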
Compound,pIC50 [1],pIC50 [2],pIC50 [3]
Cc1cnc2ccccc2c1,< 4.60,,
CCCCc1ccc2cc(N(C)C)ccc2n1,< 4.60,,
Cc1nc2ccc(Cl)cc2cc1C1=CCCCC1,< 4.60,,
Cc1nc2cc(Cl)cc(Cl)c2cc1C1=CCCCC1,< 4.60,,
CN(C)c1ccc2nc(-c3ccccc3)c(-c3ccccc3)cc2c1,< 4.60,5.64,
Cc1nc2ccc(C(C)C)cc2cc1-c1ccccc1,< 4.60,,
Cc1cc(C)c2cc(C3=CCCCC3)c(C)nc2c1,,,4.92
COc1ccc2nc(C)c(C3=CCCCC3)cc2c1,< 4.60,,
Cc1nc2cc(Br)cc(Br)c2cc1C1=CCCCC1,< 4.60,,
c1ccc(-c2cnc3ccccc3c2)cc1,< 4.60,,
Cc1nc2ccccc2cc1C1=CCCCC1,< 4.60,,
Cc1nc2ccc(N3CCCCC3)cc2cc1C1=CCCCC1,5.27,,
Cc1nc2ccc(N3CCOCC3)cc2cc1C1=CCCCC1,5.04,,
C=C(C)c1cc2c(C)cc(C)cc2nc1CC,< 4.60,,
Cc1nc2ccc(F)cc2cc1C1=CCCCC1,< 4.60,,
CN(C)c1ccc2ncc(C(C)(C)C)cc2c1,< 4.60,,
Cc1nc2ccc(Br)cc2cc1-c1ccccc1,< 4.60,,
Cc1cc(C)c2cc(-c3ccccc3)c(-c3ccccc3)nc2c1,< 4.60,,
Cc1ccc2ccccc2n1 [QUINALDINE],< 4.60,,
